HSP90 refold inh: blocks HSP90-mediated luciferase refolding in reticulocyte lysate | AID 1789 | inhibition, % at 5.6 µM | Rabbit reticulocyte lysate, luciferase refolding luminescence, 3 h | hit rate 0.91% among 290,000;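 active means inhibition above the screen-wide mean plus 3 SD, computed separately per campaign, cut at about 16% in these data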;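 further: 0% = DMSO wells and 100% = 60 µM geldanamycin wells; inhibitors lower the luminescence because luciferase stays unfolded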
HSF1 inhib: HSF1 inhibition; activity change, negative = inhibition, % at 7.5 µM (by protocol); NIH3T3-HGL HSE-luciferase, MG132-induced, luminescence 8 h; active compounds read low; hit rate 0.77% among 300,000;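 active means more than half of replicate wells show activity change below -50%, luminescence cut by over half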;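 further: luciferase reports HSF-1 transcriptional activity via heat shock element; 0% = median of DMSO wells and -100% = zero luminescence signal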
HCV NS3 hel inh: inhibitors of Hepatitis C virus NS3 helicase | NS3 helicase DNA unwinding, Cy5 molecular beacon fluorescence | inhibition, % at 10.9 µM | hit rate 0.56% among 290,000 | AID 1800;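 active means inhibition above the mean of all tested compounds plus 3 SD, set per campaign, cut at about 35% in these data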;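 further: 0% = DMSO wells and 100% = thioflavine S control wells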
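System: HCV NS3 helicase fragment; control set: DMSO and thioflavine S; technique: Cy5 fluorescence at 0 and 60 min, beacon hairpin quenching; reagent: beacon DNA duplex substrate plus ATP; replicates: singlicate; schedule: 1 h reaction at 25 °C, ATP-initiated; medium: MOPS buffer pH 6.5 with MgCl2, DTT, Tween20, BSA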
HSF1 activator: increases HSF-1 driven luciferase reporter signal; NIH3T3-HGL HSF-1 luciferase reporter, MG132, 8 h; 100% = twice DMSO control signal; activation, % at 9 µM; hit rate 1.7% among 300,000; AID 504408;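 active means mean replicate activation of at least 50% with a set share of replicates each reaching 50%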;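 further: 0% = median of the neutral control wells and 100% = twice that signal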
Hep lipid drop: modulators of hepatic lipid droplet formation | inhibition, % at 6.5 µM | hit rate 0.4% among 240,000 | AML12 mouse hepatocytes, oleate lipid droplets, BODIPY imaging;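 active means lipid droplet intensity inhibited by at least 50%, with more than 500 cells counted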
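Test system: AML12 mouse liver cells; schedule: overnight exposure; technique: high-content imaging of BODIPY-stained droplets and DAPI nuclei; read-out: % inhibition of corrected integrated BODIPY droplet signal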
Lipid drop inh: confirmation of inhibitors of hepatic lipid droplet formation | hit rate 65% among 870 | AID 463183 | shares compounds with Hep lipid drop | inhibition, % at 5.2 µM | AML12 mouse hepatocytes, BODIPY lipid droplet imaging; droplets induced with 100 µM oleic acid;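 active means inhibition of lipid droplet metric at least 50%, with more than 300 cells in each of four replicates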;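 further: plate controls were DMSO with oleic acid for no effect and 5 µM Triacsin-C for full effect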
AML12 cytotox: AML12 hepatocyte cytotoxicity (counter-screen); shares compounds with Hep lipid drop; AML12 mouse hepatocytes, DAPI nuclear morphology cytotoxicity imaging; active compounds read high; cells fed 100 µM oleate overnight; z-score at 5 µM; hit rate 3% among 870; AID 463200; in the data active means z-score above about 6.3;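 further: compound exposure lasted overnight at 37 °C before fixation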
AML12 tox conf: AML12 hepatocyte cytotoxicity, confirmed. shares compounds with Hep lipid drop. 530 tested, under 10 active. cytotoxicity, % at 50 µM. AML12 mouse hepatocyte viability, ATP luminescence; cells loaded with 100 µM oleic acid;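 active means cytotoxicity above 50% in each of four replicates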;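 further: compound exposure lasted overnight at 37 °C before the ATP read; 0% = DMSO-treated cells and 100% = wells with no cells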
* hit, by the source's call; ? = inconclusive; / = no result given. Most compounds without a hit are left out; they make up all but 3.8% or so of the library.

SMILES | HSP90 refold inh | HSF1 inhib | HCV NS3 hel inh | HSF1 activator | Hep lipid drop | Lipid drop inh | AML12 cytotox | AML12 tox conf
Cc1ccc(NC(=O)CCC(=O)c2cc(C)sc2C)nc1 | / | -2 | / | -6 | / | / | / | /
CCOc1cc([C@@H]2C[C@H]3CN(c4ccccc4)C(=O)[C@]34CCCN24)ccc1OC | -1 | 1 | 4 | -4 | 80* | 97* | 0.57 | 19
COc1cccc(/C(C)=N/NC(=O)Cc2c(C)[nH][nH]c2=O)c1 | -3 | -7 | 11 | 4 | 63* | 26 | 0.32 | /
CCn1cc([N+](=O)[O-])c(C(=O)N2N=C(c3ccc4ccccc4c3)CC2c2ccccc2O)n1 (centres undefined) | 3 | -6 | -9 | -8 | 79* | 88* | -1.6 | 11
Cn1cc(CN2CCCC(CNS(=O)(=O)c3cccc4cccnc34)C2)cn1 (centres undefined) | 0 | -7 | 9 | -27 | 20 | / | / | /
CCc1ccc(OCC(=O)N/N=C(\C)c2ccc(-n3ccnc3)cc2)cc1 | 0 | 0 | -3 | 3 | 55* | 90* | 0.11 | 52
COc1ccc(-c2nnc(SCC(=O)c3ccc(C)o3)o2)cc1 | -3 | 22 | -3 | 17 | 18 | / | / | /
Cc1ccc2nc(Nc3ccc(F)cc3)c3nncn3c2c1 | -4 | 3 | -18 | -5 | 59* | 58 | -0.34 | 17
O=C(Cc1ccccc1)Nn1c(-c2ccccc2)nc2ccccc2c1=O | 0 | 1 | 0 | 8 | 57* | 64* | 0.09 | 9
CCCOc1ccccc1C(=O)N(Cc1ccc(C)o1)C1CCS(=O)(=O)C1 (centres undefined) | -1 | 6 | 6 | 2 | 65* | 78* | 0.48 | -3
c1ccc(-c2csc(NNC3=NCCCCC3)n2)cc1 | -1 | 1 | -2 | 14 | 63* | 115* | -0.27 | 31
Cc1ccnc(Nc2nc(-c3ccc(Cl)cc3)cs2)c1 | -4 | -10 | -12 | -18 | / | / | / | /
COc1ccc(C(C(=O)NC(C)(C)C)N(Cc2ccco2)C(=O)CCC(=O)Nc2cc(C)on2)cc1 (centres undefined) | 3 | 2 | 6 | 6 | 52* | 69* | -0.5 | 10
COc1cc(NC(=O)COc2ccccc2C)ccc1NC(=O)c1ccco1 | 1 | 0 | -2 | 10 | -2 | / | / | /
CC(=O)Nc1ccc(-c2cn3cc(C)ccc3n2)cc1 | 4 | 14 | 0 | 23 | 23 | / | / | /
COc1ccc(/C=N/N=C2\SCC(=O)N2c2c(C)n(C)n(-c3ccccc3)c2=O)cc1OC | -3 | 0 | 3 | -5 | 62* | 32 | -0.53 | /
O=C(CCl)Nc1cccc(Oc2cnccn2)c1 | 1 | -3 | -5 | 8 | / | / | / | /
COC(=O)c1cc(NC(=O)c2ccccc2F)cc(C(=O)OC)c1 | 3 | 10 | 15 | 41 | 3 | / | / | /
O=C(Nc1nc(-c2ccccc2)cs1)C1COc2ccccc2O1 (centres undefined) | 3 | 1 | -1 | 23 | 10 | / | / | /
NC(=O)N/N=C/c1ccc(-c2ccc([N+](=O)[O-])cc2)o1 | 2 | 4 | -10 | 14 | 55* | -4 | 0.24 | /
COC(=O)c1cc(S(=O)(=O)Nc2cc(OC)cc(OC)c2)c[nH]1 | -4 | -5 | -6 | -14 | -2 | / | / | /
CSc1ccc(NC(=O)N2CCC(C(=O)c3ccc(F)cc3)CC2)cc1 | 0 | -11 | -2 | -8 | 71* | 96* | 0.49 | 19
COc1ccccc1CCCNC(=O)C1CCC(=O)N(CCc2ccc(Cl)cc2)C1 (centres undefined) | -2 | 13 | -14 | 38 | -2 | / | / | /
O=C(NCc1ccccn1)c1ccc(Cl)c(S(=O)(=O)N2CCOCC2)c1 | 1 | -1 | -9 | 5 | 13 | / | / | /
Cc1cc(NC(=O)c2cc3ccccc3o2)cc(C)c1OCC(=O)N1CCOCC1 | 3 | / | 2 | / | 91* | 107* | -0.82 | 34
SMILES | HSP90 refold inh | HSF1 inhib | HCV NS3 hel inh | HSF1 activator | Hep lipid drop | Lipid drop inh | AML12 cytotox | AML12 tox conf
CS(=O)(=O)N(CC(=O)Nc1cccc(Br)c1)Cc1ccccc1 | -1 | 3 | 0 | -10 | 52* | 84* | -0.59 | 25
O=C(NCCc1c[nH]c2ccccc12)C(=O)c1c[nH]c2ccccc12 | -4 | 8 | -28 | 32 | 19 | / | / | /
O=C(NCc1ccco1)c1ccc2c(c1)OCCO2 | -2 | 10 | 2 | 19 | -1 | / | / | /
COc1ccc(NC(=O)Nc2cccc3ccccc23)c(OC)c1 | 0 | 6 | 1 | 19 | 56* | 83* | -0.24 | 9
Cc1ccc(-n2nc3c(=O)n(CC(=O)NC(C)CCc4ccccc4)nc(C)c3c2C)cc1 (centres undefined) | 0 | 1 | 3 | 12 | 88* | 77* | -0.48 | 5
CC(=O)N/C(=C\c1ccccc1)C(=O)OCc1cc(C)ccc1C | 1 | -8 | 7 | 15 | -11 | / | / | /
COc1ccc(N(Cc2cc(=O)[nH]c3ccccc23)C(C)=O)cc1 | 2 | 8 | 8 | 0 | 75* | 0 | 0.31 | /
Fc1ccc(NC2=NCCCCC2)cc1 | 2 | 3 | -3 | 2 | 0 | / | / | /
Cc1ccc(S(=O)(=O)N2CCCCC2)cc1C(=O)N(C)CCOc1ccccc1 | 5 | -2 | -6 | -1 | 62* | -9 | 1.8 | /
CCCCn1c(N)c(N(CCOC)C(=O)c2oc3ccc(OCC)cc3c2C)c(=O)[nH]c1=O | / | -6 | / | 7 | / | / | / | /
O=C(Nc1c(Cl)cc(Cl)cc1C(=O)NCc1cccnc1)c1ccc(Cl)cc1Cl | 1 | / | 6 | / | / | / | / | /
Oc1[nH]c2ccccc2c1N=Nc1nc(Nc2ccccc2)nc(N2CCOCC2)n1 | 1 | ? | 0 | -46 | 60* | 84 | 20* | /
CC1(C)OC(c2ccccc2)=C/C(=C/C=C2C(=O)c3ccccc3C2=O)O1 | 9 | -3 | 5 | -2 | 73* | 27 | 0.25 | /
CCc1cc2c(=O)n(Cc3ccco3)c(SCC(=O)NCC3CCCO3)nc2s1 (centres undefined) | -2 | 0 | 2 | 18 | -25 | / | / | /
Cc1ccccc1OCC(=O)NCCCNC(=O)c1ccccn1 | -4 | -2 | -3 | 1 | 93* | 10 | -0.46 | /
COc1ccc(/C=C/C(=O)Oc2ccc(C)c(C)c2)cc1OC | 1 | 4 | -11 | 22 | 25 | / | / | /
CCOc1cc(C(C(=O)NCC2CCCO2)N(C(=O)Cn2nnc3ccccc32)c2ccccc2C(C)=O)ccc1O (centres undefined) | -3 | -5 | -2 | 2 | -7 | / | / | /
Cc1cc2cc3c(cc2nc1SCC(=O)N1CCCC1)OCCO3 | -2 | 4 | -10 | -2 | -3 | / | / | /
